The source of these data is ChEMBL document CHEMBL1126625, “7-Azetidinylquinolones as antibacterial agents. Synthesis and structure-activity relationships” (J Med Chem, 1993).

In data set [1] the test system is Bacillus cereus. Kind of data set: Minimum inhibitory concentration (MIC) preventing growth of Bacillus cereus. The format is functional.
In data set [2] the test system is Bacillus subtilis. Kind of data set: Minimum inhibitory concentration (MIC) preventing growth of Bacillus subtilis. In kind it is functional.
Data set [3] concerns Escherichia coli. The experiment in a line: Minimum inhibitory concentration (MIC)preventing growth of Escherichia coli. The format is functional.
Data set [4] has as its system Klebsiella pneumoniae. Kind of data set: Minimum inhibitory concentration (MIC)preventing growth of Klebsiella pneumoniae. In kind it is functional.
The subject of data set [5] is Morganella morganii. The experiment in a line: Minimum inhibitory concentration (MIC) preventing growth of Morganella morganii. In kind it is functional.
The test system of data set [6] is Proteus vulgaris. The experiment in a line: Minimum inhibitory concentration (MIC) preventing growth of Proteus vulgaris. In kind it is functional.
Data set [7] deals with Staphylococcus epidermidis. The experiment in a line: Minimum inhibitory concentration (MIC) preventing growth of Staphylococcus epidermidis. The format is functional.
The subject of data set [8] is Staphylococcus aureus. The experiment in a line: Minimum inhibitory concentration (MIC) preventing growth of […]. In kind it is functional.
Data set [9] relates to Enterococcus faecalis. Kind of data set: Minimum inhibitory concentration (MIC) preventing growth of Streptococcus faecalis ATCC 10541. The format is functional.
Data set [10] deals with Enterobacter cloacae. Kind of data set: Minimum inhibitory concentration (MIC)preventing growth of Enterobacter cloacae. The format is functional.
Data set [11] relates to Pseudomonas aeruginosa. The experiment in a line: Minimum inhibitory concentration (MIC)preventing growth of Pseudomonas aeruginosa. The format is functional.
For data set [12], the system named is Escherichia coli. The experiment in a line: Efficacy on systemic infections after oral administration in mice was determined against Escherichia coli HM-42. The format is functional. In a few lines: (§1)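 Mouse protection test using 4 groups of 10 mice. Mice were infected intraperitoneally with a bacterial suspension slightly above LD100. A single oral dose was given immediately after infection, with four doses, one per group, chosen from in vitro activity. Survival was scored after one week, and ED50 (total mg/kg protecting 50% of mice) was interpolated from group survival rates.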

The subject of data set [13] is Pseudomonas aeruginosa. The experiment in a line: Efficacy on systemic infections after oral administration in mice was determined against Pseudomonas aeruginosa HS-116. In kind it is functional. In a few lines:
as §1

Data set [14] has as its system Staphylococcus aureus. Kind of data set: Efficacy on systemic infections after oral administration in mice was determined against […] HS-93. The format is functional. Summed up:
as §1

The subject of data set [15] is Mus musculus. The experiment in a line: Blood level after oral administration in mice (50 mg/kg) was determined (area under the concentration-time curve recorded at 0.5, 1, 2, and 4 hour after dosing). In kind it is ADME, organism-based. Details: dose 50 mg/kg, time < 4 hr, route oral. The following applies: in vivo. Summed up: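 Single oral dose of 50 mg/kg to mice. Blood taken from groups of six mice at 0.5, 1, 2 and 4 h after dosing. Serum levels measured by disk agar diffusion bioassay with Bacillus subtilis ATCC 6633 on Seed Agar, plates incubated 18 h at 37 °C, giving total activity in serum. AUC 0-4 h expressed as μg/mL […].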

≈ marks a conversion by molar mass, not a printed value.

As for `CC1(O)CN(c2c(F)cc3c(=O)c(C(=O)O)cn(C4CC4)c3c2F)C1`, the MIC in data set [1] was found to be 0.25 µg/mL (≈ 0.714 µM); in data set [2], 0.015 µg/mL (≈ 0.0428 µM); in data set [3] it was 0.5 µg/mL (≈ 1.43 µM); in data set [4] it was 0.5 µg/mL (≈ 1.43 µM); in data set [5], 0.5 µg/mL (≈ 1.43 µM); in data set [6], 0.5 µg/mL (≈ 1.43 µM). The minimum inhibitory concentration (MIC) in data set [7] worked out at 0.25 µg/mL (≈ 0.714 µM); in data set [8], 0.25 µg/mL (≈ 0.714 µM); in data set [9], 1 µg/mL (≈ 2.85 µM); in data set [10] it was 0.5 µg/mL (≈ 1.43 µM); in data set [11], 4 µg/mL (≈ 11.4 µM).
On to `CN(C)C1CN(c2nc3c(cc2F)c(=O)c(C(=O)O)cn3C2CC2)C1`, for which the MIC in data set [1] worked out at 0.12 µg/mL (≈ 0.346 µM); in [2], 0.015 µg/mL (≈ 0.0433 µM); in data set [3], 0.06 µg/mL (≈ 0.173 µM); in data set [4] it was 0.12 µg/mL (≈ 0.346 µM); in data set [5], 0.12 µg/mL (≈ 0.346 µM); in data set [6], 0.12 µg/mL (≈ 0.346 µM). In addition, the MIC in [7] came out at 0.12 µg/mL (≈ 0.346 µM); in [8], 0.25 µg/mL (≈ 0.722 µM); in data set [9] it was 2 µg/mL (≈ 5.77 µM); in data set [10] it was 0.12 µg/mL (≈ 0.346 µM); in data set [11], 2 µg/mL (≈ 5.77 µM).
Turning to `CN(C)C1(C)CN(c2c(F)cc3c(=O)c(C(=O)O)cn(C4CC4)c3c2F)C1`, the MIC stood at 0.25 µg/mL (≈ 0.662 µM) in data set [1]; 0.06 µg/mL (≈ 0.159 µM) in data set [2]; 0.12 µg/mL (≈ 0.318 µM) in data set [3]; 0.25 µg/mL (≈ 0.662 µM) in [4]; 0.25 µg/mL (≈ 0.662 µM) in data set [5]; 0.5 µg/mL (≈ 1.32 µM) in data set [6]. For the same compound, the minimum inhibitory concentration (MIC) in data set [7] worked out at 0.25 µg/mL (≈ 0.662 µM); in data set [8] it was 0.25 µg/mL (≈ 0.662 µM); in data set [9] it was 1 µg/mL (≈ 2.65 µM); in [10], 0.12 µg/mL (≈ 0.318 µM); in [11] it was 2 µg/mL (≈ 5.3 µM). For the same compound, the ED50 in data set [12] turned out to be 1.4 mg/kg; in data set [13], 70.2 mg/kg; in data set [14] it was 7.4 mg/kg.
In turn, `NCC1CN(c2c(F)cc3c(=O)c(C(=O)O)cn(C4CC4)c3c2F)C1` showed an area under the curve (AUC) in data set [15] of 1700 ng·h/mL. For the same compound, the minimal inhibitory concentration (MIC) in [1] came to 0.12 µg/mL (≈ 0.344 µM); in data set [2] it was 0.06 µg/mL (≈ 0.172 µM); in [3], 0.25 µg/mL (≈ 0.716 µM); in data set [4] it was 0.25 µg/mL (≈ 0.716 µM); in data set [5] it was 0.25 µg/mL (≈ 0.716 µM); in data set [6] it was 1 µg/mL (≈ 2.86 µM). For the same compound, the minimum inhibitory concentration (MIC) in data set [7] was determined as 0.12 µg/mL (≈ 0.344 µM); in data set [8] it was 0.12 µg/mL (≈ 0.344 µM); in data set [9], 0.12 µg/mL (≈ 0.344 µM); in data set [10], 0.25 µg/mL (≈ 0.716 µM); in [11], 2 µg/mL (≈ 5.73 µM).
Consider `CCn1cc(C(=O)O)c(=O)c2cc(F)c(N3CC(C)(N)C3)cc21`, for which the minimum inhibitory concentration (MIC) in [1] turned out to be 1 µg/mL (≈ 3.13 µM); in data set [2], 0.25 µg/mL (≈ 0.783 µM); in [3] it was 0.5 µg/mL (≈ 1.57 µM); in data set [4] it was 0.5 µg/mL (≈ 1.57 µM); in [5], 0.25 µg/mL (≈ 0.783 µM); in [6], 1 µg/mL (≈ 3.13 µM). The minimum inhibitory concentration (MIC) in data set [7] came out at 0.5 µg/mL (≈ 1.57 µM); in data set [8] it was 0.5 µg/mL (≈ 1.57 µM); in data set [9], 0.25 µg/mL (≈ 0.783 µM); in data set [10], 0.5 µg/mL (≈ 1.57 µM); in data set [11] it was 2 µg/mL (≈ 6.26 µM).
Regarding `NC1CN(c2nc3c(cc2F)c(=O)c(C(=O)O)cn3-c2ccc(F)cc2F)C1`, the MIC in data set [1] worked out at 0.25 µg/mL (≈ 0.64 µM); in [2], 0.12 µg/mL (≈ 0.307 µM); in data set [3], 0.12 µg/mL (≈ 0.307 µM); in [4] it was 0.015 µg/mL (≈ 0.0384 µM); in [5] it was 0.25 µg/mL (≈ 0.64 µM); in [6], 0.5 µg/mL (≈ 1.28 µM). The MIC is 0.25 µg/mL (≈ 0.64 µM) in data set [7]; 0.25 µg/mL (≈ 0.64 µM) in data set [8]; 2 µg/mL (≈ 5.12 µM) in data set [9]; 0.12 µg/mL (≈ 0.307 µM) in data set [10]; 2 µg/mL (≈ 5.12 µM) in data set [11]. In addition, the ED50 was found to be 1.5 mg/kg in [12], 75.2 mg/kg in data set [13] and 5.3 mg/kg in [14].
For `CC1(N)CN(c2c(F)cc3c(=O)c(C(=O)O)cn(C(C)(C)C)c3c2F)C1`, the minimal inhibitory concentration (MIC) came to 0.5 µg/mL (≈ 1.37 µM) in data set [1]; 0.12 µg/mL (≈ 0.328 µM) in data set [2]; 0.25 µg/mL (≈ 0.684 µM) in [3]; 0.06 µg/mL (≈ 0.164 µM) in data set [4]; 0.5 µg/mL (≈ 1.37 µM) in data set [5]; 1 µg/mL (≈ 2.74 µM) in data set [6]. Moreover, the MIC in data set [7] came out at 0.5 µg/mL (≈ 1.37 µM); in data set [8] it was 0.5 µg/mL (≈ 1.37 µM); in data set [9] it was 2 µg/mL (≈ 5.47 µM); in data set [10], 0.25 µg/mL (≈ 0.684 µM); in data set [11], 2 µg/mL (≈ 5.47 µM).
Consider `CCn1cc(C(=O)O)c(=O)c2cc(F)c(N3CC(C)(N)C3)c(F)c21`, for which the minimum inhibitory concentration (MIC) came to 0.5 µg/mL (≈ 1.48 µM) in [1]; 0.12 µg/mL (≈ 0.356 µM) in data set [2]; 0.12 µg/mL (≈ 0.356 µM) in [3]; 0.015 µg/mL (≈ 0.0445 µM) in [4]; 0.12 µg/mL (≈ 0.356 µM) in [5]; 1 µg/mL (≈ 2.96 µM) in data set [6]. The minimum inhibitory concentration (MIC) in data set [7] was 0.5 µg/mL (≈ 1.48 µM); in [8] it was 0.5 µg/mL (≈ 1.48 µM); in data set [9], 2 µg/mL (≈ 5.93 µM); in data set [10], 0.12 µg/mL (≈ 0.356 µM); in [11], 2 µg/mL (≈ 5.93 µM). Besides, the 50% effective dose (ED50) in data set [12] stood at 4.1 mg/kg; in [13], 57.3 mg/kg; in data set [14] it was 8.2 mg/kg.
